In ChEMBL document CHEMBL1122302, “2-Benzazepines. 2. Thiazolo[5,4-d][2]benzazepines” (J Med Chem, 1983):

What was measured:
[1] = target: GABA-A receptor; anion channel; experiment: In vitro displacement of [3H]diazepam from GABA-A benzodiazepine receptor; format: protein-complex assay
[2] = Prevention of metrazole induced convulsions in the antimetrazole test.; format: functional; details: Mus musculus
Summary of the method: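 Test compound given as a suspension in 5% acacia to three male CF-1 animals per dose level; metrazole 70 mg/kg iv 1 h later.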

Cc1nc2c(s1)CN=C(c1ccccc1)c1cc(Cl)ccc1-2
IC50 [1]: 32 nM | ED50 [2]: 63 mg/kg

Cc1nc2c(s1)CN=C(c1ccccc1Cl)c1cc(Cl)ccc1-2
IC50 [1]: 4.1 nM | ED50 [2]: 50 mg/kg

Nc1nc2c(s1)CN=C(c1ccccc1)c1cc(Cl)ccc1-2
IC50 [1]: 10.5 nM | ED50 [2]: 7.4 mg/kg

Cc1nc2c(s1)CN=C(c1ccccc1F)c1cc(Cl)ccc1-2
IC50 [1]: 7.8 nM | ED50 [2]: 30 mg/kg

Nc1nc2c(s1)CN=C(c1ccccc1Cl)c1cc(Cl)ccc1-2
IC50 [1]: 1.6 nM | ED50 [2]: 9.3 mg/kg

CN1C(=O)CN=C(c2ccccc2)c2cc(Cl)ccc21 [DIAZEPAM]
ED50 [2]: 1 mg/kg

Nc1nc2c(s1)CN=C(c1ccccc1F)c1cc(Cl)ccc1-2
IC50 [1]: 2.8 nM | ED50 [2]: 7.7 mg/kg
